One series relates to normal conscious dogs. The series can be described thus: Mean arterial pressure after acute oral administration in normal conscious dogs. It is filed as in vivo, dog. To be noted: oral 350 μg/kg, n=6, up to 240 min. The procedure, abridged: (§1)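 Adult male mongrel dogs (15-20 kg) with a femoral arterial port were fed 100 mEq/day sodium for 5 days, with water ad lib and sling acclimation. On the study day they were fasted and kept 30 min in a sling while conscious. Randomized single oral 350 μg/kg dose (conjugate n=5; unconjugated peptide n=6; vehicle n=6). MAP and blood were taken at baseline and 10–240 min. Plasma hBNP and cGMP were measured by radioimmunoassay. Mean ± SEM; repeated-measures ANOVA with Bonferroni.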

The test system of the next series is plasma cGMP. It is filed as in vivo, dog. Particulars: oral 350 μg/kg; normal conscious dogs; n=6. The procedure, abridged:
as §1

For series [1] the following is noted: native BNP; quoted in the discussion, no reference given; cited from earlier work.

Take “native hBNP: native human B-type natriuretic peptide, 32 amino acid mature form”: the “MAP response throughout the study (in words)” value in the series with normal conscious dogs is “did not change”. For the same substance, in the series with plasma cGMP, the “Plasma cGMP response (in words)” value was “not statistically different from baseline levels”. Also, the Half life result in series [1] is “approximately 20 minutes”.

Source of the values: paper PMC2767302 (Circulation, 2008).
